From ChEMBL document CHEMBL1152984, “Design, synthesis, and structure-activity relationships of benzophenone-based tetraamides as novel antibacterial agents” (J Med Chem, 2009)
Converted amounts (≈) assume the structure as drawn. The source made the active and inactive calls. The calls are words filed in the database; no cut-off is given here.

Assays:
Staphylococcus aureus [1] = assay: Antibacterial activity against methicillin-resistant Staphylococcus aureus; format: functional
Nucleic Acid [2] = assay: Binding affinity to DNA AT hairpin (5'-CGAAAAACAAAAAGTTTTTCG- 3') oligonucleotide by ethidium bromide displacement assay; format: nucleic-acid assay
Outline: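 DNA binding: ethidium bromide (4.0 μM) and AT hairpin (8.0 μM) in 0.1 M Tris-HCl with 25 mM NaCl, pH 7.0, were titrated with compound. Fluorescence (ex 545, em 595 nm) was read after 5 min and corrected for volume. K = K_EB[E]/[agent], where [agent] is the concentration that lowers fluorescence by 50%.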

Staphylococcus aureus [3] = assay: Antibacterial activity against vancomycin-resistant Staphylococcus aureus; format: functional
Nucleic Acid [4] = assay: Binding affinity to Escherichia coli DNA at 25 to 200 ug/mL by Hoescht dye competition assay; format: nucleic-acid assay
Nucleic Acid [5] = assay: Binding affinity to Staphylococcus aureus DNA at 25 to 200 ug/mL by Hoescht dye competition assay; format: nucleic-acid assay
Outline: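 Compounds at 25, 50, 100, 150 and 200 mg/L were added in triplicate, and the drop in emission at 461 nm was measured against Hoechst-stained untreated cells.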

Staphylococcus aureus [6] = assay: Antibacterial activity against Staphylococcus aureus ATCC 29213 assessed as inhibition of DNA synthesis at 8 times MIC treated 5 mins before [3H]thymidine challenge measured after 30 mins by [3H]thymidine incorporation assay; format: functional, organism-based
Outline: (§1)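 Cells were added to triplicate wells with compound (0.25-4.0 μg/mL), with 5% DMSO as the no-drug control; protein-synthesis reactions used M9 minimal medium. After 5 min at room temperature, 0.5-1.0 μCi of [3H]thymidine, uridine, N-acetylglucosamine or leucine was added. Reactions ran 15-30 min (60 min for cell wall). Cold-TCA precipitates were filtered, washed and scintillation-counted.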

Staphylococcus aureus [7] = assay: Antibacterial activity against Staphylococcus aureus ATCC 29213 assessed as inhibition of RNA synthesis at 8 times MIC treated 5 mins before [3H]uridine challenge measured after 30 mins by [3H]uridine incorporation assay; format: functional, organism-based; outline: as §1
Staphylococcus aureus [8] = assay: Antibacterial activity against glycopeptide-intermediate Staphylococcus aureus; format: functional
Staphylococcus aureus [9] = assay: Antibacterial activity against Staphylococcus aureus ATCC 29213 assessed as inhibition of lipid synthesis at 8 times MIC treated 5 mins before [3H]glycerol challenge measured after 60 mins by [3H]glycerol incorporation assay; format: functional, organism-based
Outline: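 S. aureus at early exponential phase, 0.1 mL cells in triplicate tubes with agent (0.25-4.0 μg/mL) or cerulenin control. Pre-incubated 5 min at room temperature before adding [3H]glycerol at 0.5 μCi. After centrifugation, the organic phase was dried and counted by liquid scintillation.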

CHO = assay: Cytotoxicity against CHO cells assessed as cell viability at 25 to 100 times MIC after 24 hrs by MTS assay; format: cell-based, Cricetulus griseus; conditions: chinese hamster
Outline: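 CHO cells in RPMI-1640 were seeded at 5000 cells/well, allowed to attach overnight, then exposed to 25, 50 and 100 mg/L for 24 h. MTS was added for 120 min and absorbance read at 505 nm. Results are % versus untreated controls (with or without 5% DMSO), from at least three experiments.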

Enterococcus = assay: Antibacterial activity against vancomycin-resistant Enterococcus; format: functional
Escherichia coli = assay: Antibacterial activity against Escherichia coli; format: functional
Staphylococcus aureus [10] = assay: Antibacterial activity against Staphylococcus aureus assessed as depolarization at […] measured for 60 mins by fluorescence spectrophotometer relative to nisin; format: functional, organism-based
Outline: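 Cells were loaded with 0.4 μM diSC3(5) for 1 h at 37 °C, then KCl was added. After compound addition in a stirred cuvette at 37 °C, fluorescence (ex 622, em 670 nm) was followed for 60 min. Cells plus dye gave the background; the change was expressed as % of the nisin control (100%).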

Staphylococcus aureus [11] = assay: Antibacterial activity against Staphylococcus aureus ATCC 29213 assessed as inhibition of cell wall synthesis at 8 times MIC treated 5 mins before [3H]N-acetylglucosamine challenge measured after 30 mins by [3H]N-acetylglucosamine incorporation assay; format: functional, organism-based
Outline: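 Culture added to triplicate wells with agent (0.25-4.0 μg/mL) or 5% DMSO no-drug control. Pre-incubated 5 min at room temperature, then [3H]N-acetylglucosamine at 0.5-1.0 μCi. Stopped with cold 5% TCA and held 30 min on ice. Precipitate filter-collected, washed, and scintillation counted. Vancomycin was the positive control.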

SMILES | MIC (Staphylococcus aureus [1]) [µg/mL] | Ka (Nucleic Acid [2]) [×10⁶ /M] | MIC (Staphylococcus aureus [3]) [µg/mL] | other results
Cn1cc(NC(=O)CCCCCCCCCCCC(=O)Nc2cc(C(=O)NCCN3CCCCC3)n(C)c2)cc1C(=O)NCCN1CCCCC1 | > 32 | 0.0125 | > 32 | 
Cn1cc(NC(=O)c2ccc(C(=O)c3ccccc3)cc2)cc1C(=O)NCCN1CCCC1 |  | 0.106 |  | 
Cn1cc(NC(=O)c2ccc(C(=O)c3ccc(C(=O)Nc4cn(C)c(C(=O)NCCN5CCOCC5)n4)cc3)cc2)nc1C(=O)NCCN1CCOCC1 | > 32 |  | > 32 | 
Cn1cc(NC(=O)c2ccc(C(=O)c3ccc(C(=O)Nc4cn(C)c(C(=O)NCCN5CCCCC5)n4)cc3)cc2)nc1C(=O)NCCN1CCCCC1 | 4 (≈ 5.43 µM) |  | 8 (≈ 10.9 µM) | Activity (Nucleic Acid [4]): Active; Activity (Nucleic Acid [5]): Active
Cn1cc(NC(=O)c2ccc(C(=O)c3ccc(C(=O)Nc4cc(C(=O)NCCN5CCOCC5)n(C)c4)cc3)cc2)cc1C(=O)NCCN1CCOCC1 | 4 (≈ 5.41 µM) |  | 8 (≈ 10.8 µM) | 
O=C(O)c1cn(C2CC2)c2cc(N3CCNCC3)c(F)cc2c1=O |  |  |  | Activity (Staphylococcus aureus [6]): Active
CO[C@H]1/C=C/O[C@@]2(C)Oc3c(C)c(O)c4c(O)c(c(/C=N/N5CCN(C)CC5)c(O)c4c3C2=O)NC(=O)/C(C)=C\C=C\[C@H](C)[C@H](O)[C@@H](C)[C@@H](O)[C@@H](C)[C@H](OC(C)=O)[C@@H]1C |  |  |  | Activity (Staphylococcus aureus [7]): Active
CN(C)CCCNC(=O)c1cc(NC(=O)c2ccc(C(=O)c3ccc(C(=O)Nc4cc(C(=O)NCCCN(C)C)n(C)c4)cc3)cc2)cn1C | 8 (≈ 11.7 µM) | 1 | 16 (≈ 23.4 µM) | MIC (Staphylococcus aureus [8]): 8 µg/mL (≈ 11.7 µM)
C/C=C/C/C=C/CCC(=O)[C@H]1O[C@H]1C(N)=O |  |  |  | Activity (Staphylococcus aureus [9]): Active
CN(C)c1ccc(NC(=O)c2nc(NC(=O)c3ccc(C(=O)c4ccc(C(=O)Nc5cn(C)c(C(=O)Nc6ccc(N(C)C)cc6)n5)cc4)cc3)cn2C)cc1 | > 32 |  | > 32 | 
Cn1cc(NC(=O)c2ccccc2)cc1C(=O)NCCN1CCCCC1 | > 32 | 0.173 | > 32 | 
Cn1cc(NC(=O)c2ccc(C(=O)c3ccc(C(=O)Nc4cc(C(=O)NCCN5CCCC5)n(C)c4)cc3)cc2)cc1C(=O)NCCN1CCCC1 | 1 (≈ 1.41 µM) | 0.679 | 2 (≈ 2.83 µM) | Activity (CHO): Not Active; MIC (Enterococcus): 4 µg/mL (≈ 5.66 µM); MIC (Escherichia coli): 16 µg/mL (≈ 22.6 µM); Activity (Staphylococcus aureus [10]): Active; Activity (Nucleic Acid [4]): Active; MIC (Staphylococcus aureus [8]): 0.5 µg/mL (≈ 0.707 µM); Activity (Nucleic Acid [5]): Active
CN[C@H](CC(C)C)C(=O)N[C@H]1C(=O)N[C@@H](CC(N)=O)C(=O)N[C@H]2C(=O)N[C@H]3C(=O)N[C@H](C(=O)N[C@H](C(=O)O)c4cc(O)cc(O)c4-c4cc3ccc4O)[C@H](O)c3ccc(c(Cl)c3)Oc3cc2cc(c3O[C@@H]2O[C@H](CO)[C@@H](O)[C@H](O)[C@H]2O[C@H]2C[C@](C)(N)[C@H](O)[C@H](C)O2)Oc2ccc(cc2Cl)[C@H]1O |  |  |  | Activity (Staphylococcus aureus [11]): Active
